Hits are enriched below; roughly 1.9% of the tested compounds scored in any of these assays.
TDP2 inh – human TDP2 enzyme inhibitors, primary screen, biochemical, epi absorbance, recombinant enzyme. Tyrosyl-DNA phosphodiesterase 2 (Homo sapiens), O95551. T5PNP hydrolysis, p-nitrophenol absorbance 415 nm. inhibition, % at 12.8 µM. 370,000 compounds, 0.34% hits;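 active = inhibition above the mean of all tested compounds plus 3 SD, set per campaign, cut at about 25% in these data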;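 also: 0% = DMSO with enzyme and 100% = buffer with substrate but no TDP2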
Target sequence (O95551 whole entry, looked up): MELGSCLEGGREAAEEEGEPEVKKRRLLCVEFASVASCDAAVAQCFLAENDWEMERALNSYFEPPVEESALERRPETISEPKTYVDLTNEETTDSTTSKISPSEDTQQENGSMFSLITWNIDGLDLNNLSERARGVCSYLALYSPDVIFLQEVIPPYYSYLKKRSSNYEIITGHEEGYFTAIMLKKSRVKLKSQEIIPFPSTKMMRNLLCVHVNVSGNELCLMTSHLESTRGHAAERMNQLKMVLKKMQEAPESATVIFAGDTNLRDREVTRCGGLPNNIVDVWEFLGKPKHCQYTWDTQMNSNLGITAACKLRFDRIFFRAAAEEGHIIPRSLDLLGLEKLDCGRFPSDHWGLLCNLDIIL
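Test system: Human TDP2 enzyme | Reagent: 5 mM T5PNP | Compound dosing: 12.8 µM single point, 1% DMSO | Incubation: Enzyme reaction with compound for 2 h at 37 °C | Technique: p-Nitrophenol epi absorbance | Read-out: % inhibition relative to enzyme-containing and enzyme-free wells | Benchmarks: High control without enzyme, low control DMSO plus TDP2 | Replicates: Singlicate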
UHRF1 binding – UHRF1 methylated DNA binding inhibitors, primary screen, counter-screen for MBD2 inhibitor project, biochemical, TR-FRET, human UHRF1, single concentration. UHRF1 binding to methylated oligo. inhibition, % at 4.4 µM. 370,000 compounds, 0.75% hits. AID 687016, 2013;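 also: UHRF1 SRA domain binding a hemimethylated CpG hairpin DNA probe; 0% = median of test compound wells and 100% = reference inhibitor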
MBD2 inh – inhibitors of MBD2 binding to methylated DNA, primary screen, biochemical, TR-FRET, DNA-binding domain, human; MBD2 binding to methylated oligonucleotide; inhibition, % at 4.4 µM; 370,000 compounds, 0.31% hits; AID 686964, 2013; in the data active = inhibition above about 13%
LEDGF integ inh – blockers of LEDGF/p75-dependent integrase strand transfer – biochemical, TR-FRET, high throughput, primary screen; HIV-1 integrase (with human LEDGF/p75); TR-FRET IN-LEDGF/p75 DNA integration, Eu/Cy5; inhibition, % at 3.7 µM; 370,000 compounds, 0.64% hits; AID 743269, 2014;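 active = inhibition above the screen-wide mean plus 3 SD, cut at about 13% in these data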;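 also: signal is the Cy5 over europium emission ratio at 671 and 618 nm; 0% = plate median of compound wells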
Rin1-Abl PPI inh – inhibitors of Rin1-Abl protein binding, primary screen, biochemical, TR-FRET; 360,000 compounds, 0.4% hits; AID 588664, 2011; inhibition, % at 7.35 µM; in the data active = inhibition above about 5%, passing the limit was not always enough
UHRF1 ctr MBD2 – UHRF1 methylated DNA binding inhibitors, counter-screen for MBD2 inhibitor project, biochemical, TR-FRET, human UHRF1 | inhibition, % at 4.4 µM | AID 720530, 2013 | UHRF1 binding to methylated oligonucleotide | 1,000 compounds, 25% hits | shares compounds with MBD2 inh;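 also: UHRF1 SRA domain binding a labeled hemimethylated CpG hairpin DNA; 0% = vehicle only and 100% = reference inhibitor with vehicle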
MBD2 confirm – inhibitors of MBD2 binding to methylated DNA, confirmation, biochemical, TR-FRET, DNA-binding domain, human; shares compounds with MBD2 inh; TR-FRET MBD2-DBD binding to methylated oligonucleotide; inhibition, % at 4.4 µM; 1,000 compounds, 26% hits; AID 720531, 2013; in the data active = inhibition above about 14%
* = called active by the depositor; · = not tested or not shown. Rule as the data show it, unless noted: active = inhibition above about 21%; inactive = the rest.

SMILES	TDP2 inh	UHRF1 binding	MBD2 inh	LEDGF integ inh	Rin1-Abl PPI inh	UHRF1 ctr MBD2	MBD2 confirm
CCn1c2ccccc2c2cc(NC(=O)COC(=O)c3cc(F)ccc3C)ccc21	0.6	1.0	2.2	-0.3	·	·	·
O=C(Nc1ccc(N2C(=O)[C@@H]3[C@H](C2=O)[C@@H]2C=C[C@H]3C2)c(Cl)c1)c1ccccn1	7.7	0.6	-7.3	0.8	·	·	·
CCOC(=O)c1cnc2c(ccc3ccccc32)c1NCCCN(C)C	-10.0	3.9	20.0*	2.4	-2.3	4.7	26.1*
CCOC(=O)CNC(=O)CSc1nnc(-c2cccs2)o1	-9.8	3.5	3.0	-4.5	·	·	·
CCCCN(C=O)c1c(CC)nc2c(OCCOc3ccccc3)cccn12	-5.3	-2.8	-9.4	6.9	-0.2	·	·
Cc1ccc(C(=O)O)cc1-c1ccc(/C=C2/NC(=O)N(c3ccccc3)C2=O)o1	-1.5	43.0*	14.0*	9.3	-2.1	29.7*	10.7
Clc1ccc(-c2nnc(SCc3cccc4ccccc34)n2Cc2ccco2)cc1	-7.6	2.8	1.9	4.7	·	·	·
CCCOCc1ccc(O)c2ncccc12	7.4	-1.0	19.3*	-2.4	-1.4	0.2	2.4
O=C(OCc1cc(=O)n2ccsc2n1)c1ccccc1NCCO	3.0	29.3*	31.4*	-0.9	-1.6	15.1	11.4
CCOc1ccc(C(=O)CSc2nnc(SCc3ccc(Cl)cc3)s2)cc1	-0.6	3.5	2.7	-1.7	·	·	·
CC1CCC(NCc2ccco2)CC1 (configuration not stated)	-4.5	1.9	18.0*	1.1	0.5	0.4	5.8
O=C1CC(N2CCCC2)=NC(=O)N1c1ccc(Br)cc1	-12.7	1.0	-0.3	-4.1	·	·	·
COc1ncccc1-c1cc2nc(NCCCN(C)C)n(C)c(=O)c2s1	13.1	17.5	14.0*	0.4	-4.1	29.7*	17.3*
O=C1CC(Cc2ccccc2)C(=O)N1CCc1ccc2c(c1)OCO2 (configuration not stated)	-0.9	3.1	7.0	-0.4	3.5	·	·
O=C(N=Nc1c(O)n(Cc2ccccc2)c2ccccc12)c1ccc(O)cc1	-9.4	2.4	41.4*	2.8	-4.5	4.1	0.1
CC(=O)N/N=C(\C)c1cccc(C(F)(F)F)c1	8.2	10.8	2.5	2.7	-4.0	·	·
O=C(O)c1ccccc1C(=O)Nc1ccc(S(=O)(=O)Nc2nccs2)cc1	-6.2	17.0	19.0*	-3.4	2.5	9.3	1.9
O=C(/C=C/c1ccc2ccccc2c1)c1ccoc1	-3.6	-6.5	20.4*	1.7	-0.2	6.7	2.4
NCc1cc2c3c(c1)CCCN3CCC2	8.5	16.0	18.3*	1.4	0.4	17.1	15.3*
Cc1nc2c(C)c(C)c(C)c(C)c2nc1C	-18.9	2.2	-2.5	4.7	-0.2	·	·
COc1ccc(/C=N\NC(=O)Cc2cccs2)c(OC)c1OC	1.0	0.1	-0.4	-2.0	·	·	·
Nn1c(SCC(=O)N2c3ccccc3Sc3ccc(Cl)cc32)nnc1-c1n[nH]c2c1CCC2	1.8	-1.1	-3.6	-3.2	·	·	·
CCCC[C@H]1C2CC(OC(=O)NCc3ccc(Cl)cc3)C(C2)[C@H]2CCCCN21 (some centres not stated)	1.1	0.0	0.2	3.0	·	·	·
COCCN(C(=O)COC(=O)c1cc2c(s1)CCC2)c1c(N)n(Cc2ccccc2)c(=O)[nH]c1=O	3.9	95.8*	65.1*	53.7*	3.0	100.1*	91.1*
COCC(=O)N1CCC(Oc2ccc(C(=O)N3CCCCCCC3)cc2)CC1	15.7	7.6	1.8	-1.4	-1.4	·	·
SMILES	TDP2 inh	UHRF1 binding	MBD2 inh	LEDGF integ inh	Rin1-Abl PPI inh	UHRF1 ctr MBD2	MBD2 confirm
CCn1cc(C(=O)N[C@H](C(=O)NCCO)C(C)C)c(=O)c2cc3c(cc21)OCO3	0.0	2.5	3.2	-1.3	-2.0	·	·
O=C(CSc1nc2[nH]c(=O)cc(O)c2s1)Nc1nncs1	15.9	2.3	22.6*	-2.9	2.9	7.5	2.8
COC(=O)[C@]1(CNC(C)=O)CC(=O)N(Cc2ccc(Cl)cc2)[C@@H]1c1ccc(OC)cc1	-18.4	4.8	-2.4	8.3	·	·	·
COc1cccc(C(=O)Nc2ccc(Oc3cccc(C(F)(F)F)c3)nc2)c1	4.9	-0.3	13.5*	3.5	0.5	5.4	-0.2
CCCCCCCCNS(=O)(=O)/C=C/c1ccc(OC)cc1CNC(=O)OC(C)(C)C	2.8	-3.8	-2.3	-5.4	·	·	·
COC(=O)c1ccc(C(=O)OC)c(NC(=O)Cc2cccs2)c1	-5.6	20.0	16.2*	1.3	0.3	21.6*	15.4*
COc1ccccc1NC(=O)C(C)Sc1nccn1C (configuration not stated)	-6.7	0.9	-0.8	0.2	0.6	·	·
COc1ccc(NC(=O)CSc2nc3[nH]ncc3c(=O)n2-c2ccccc2OC)cc1OC	5.6	26.0*	16.6*	3.4	2.6	5.2	1.6
O=C(COC(=O)c1n[nH]c2ccccc12)Nc1ccccc1F	-0.9	0.2	-6.0	1.4	5.5	·	·
COc1ccc2c(c1)c(/C=N/Nc1ccc(C(=O)O)cc1)c(C)n2C	-17.9	0.4	14.6*	6.6	0.8	6.8	1.9
CC(=O)Nc1ccc(S(=O)(=O)NN=c2sc3ccccc3n2C)cc1N	1.4	-1.6	-5.4	-1.0	-1.6	·	·
Cc1ccc(NC(=O)CSc2nc3[nH]c(=O)cc(O)c3s2)c(Br)c1	-5.3	-1.4	64.3*	6.9	2.5	5.7	2.4
COc1ccc(-c2nc3ccc(C)cn3c2Cc2ccccc2C(F)(F)F)cc1OC	-6.6	21.0*	13.7*	-1.8	·	7.9	5.5
CCN(CC)CCNC(=O)C1c2cc(OC)c(OC)cc2C(=O)N(C)C1c1cccs1 (configuration not stated)	-11.8	0.2	42.3*	-3.5	3.6	3.3	1.1
COc1ccc(NC(=O)C(c2ccc(OC)cc2)n2c(=O)c(-c3cc4ccccc4[nH]3)nc3ccccc32)cc1 (configuration not stated)	-3.4	-4.5	-5.5	-1.9	·	·	·
COC(=O)[C@@]1(C(C)C)N=C(c2cc(OC)c(OC)c(OC)c2)[C@]2(O1)C(=O)N(Cc1cn(Cc3ccccc3)nn1)c1ccc(F)cc12	0.1	16.2	13.8*	-2.7	·	11.8	6.0
Cc1cccc(C(=O)NC(=O)Nc2c(C)cc(C)nc2C)c1	-1.4	24.3*	13.7*	-0.3	-1.7	3.8	4.3
O=[N+]([O-])c1ccc(NCCN2CCOCC2)c([N+](=O)[O-])c1	-1.6	-6.4	-9.0	-3.0	-0.7	·	·
Cn1cnnc1SCC(=O)c1cc2ccccc2o1	-10.9	2.0	4.0	1.6	-5.8	·	·
